Results on twelve compounds are retold here after ChEMBL document CHEMBL3612004, “Primaquine-pyrimidine hybrids: synthesis and dual-stage antiplasmodial activity” (Eur J Med Chem, 2015).

Active and inactive are the calls of the source. The rule behind the calls is not given here.

Series [1] deals with Plasmodium berghei. The experiment in a line: Antiplasmodial activity against liver-stage of Plasmodium berghei expressing firefly luciferase infected in human Huh-7 cells after 48 hrs by bioluminescence assay. Type of series: functional, organism-based. Conditions: Huh-7, Liver. The method in brief: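 Huh-7 hepatoma cells were grown in RPMI 1640 with 10% FBS, NEAA, glutamine and 10 mM HEPES pH 7, at 37 °C and 5% CO2, and seeded at 1.0 × 10^4 per well the day before. Compound medium went on about 1 h before fresh A. stephensi sporozoites of firefly-luciferase P. berghei, followed by centrifugation at 1700 g for 5 min. Luminescence was read 48 h post-infection, and IC50 came from dose–response.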

Series [2] is described as follows: Cytotoxicity against human HuH7 cells assessed as effect on cell proliferation at 1 to 10 uM by Alamar Blue assay. Type of series: cell-based. Conditions: huh-7, 10 µM. The method in brief: (§1)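 Huh-7 viability was measured by Alamar Blue in parallel with the 48 h sporozoite infection assay, in RPMI 1640/10% FBS/HEPES medium at 37 °C and 5% CO2. The initial screen tested each compound at […], scoring cell confluence and proliferation.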

A further series relates to Plasmodium falciparum. Kind of series: Antiplasmodial activity against blood stage of chloroquine-sensitive Plasmodium falciparum NF54 by parasite lactate dehydrogenase assay. Type of series: functional, organism-based. The method in brief: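 Asexual P. falciparum was kept in continuous culture (modified Trager–Jensen) and read out by parasite lactate dehydrogenase. DMSO stocks were 20 mg/ml, tested as suspensions and diluted 2-fold in complete medium to 10 concentrations. Chloroquine and artesunate served as references. IC50 came from non-linear dose–response fitting; values are the mean of three observations.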

Series [3] is described as follows: Selectivity index, ratio of CC50 for human HuH7 cells to IC50 for liver-stage of Plasmodium berghei expressing firefly luciferase infected in human Huh-7 cells. Type of series: functional.
A short description of series [4]: Cytotoxicity against human HuH7 cells assessed as cell viability by Alamar Blue assay. Type of series: cell-based, Huh-7. The method in brief: as §1
Series [5] has as its system Plasmodium berghei. Kind of series: Antiplasmodial activity against Plasmodium berghei ANKA expressing luciferase infected in C57Bl/6J mouse assessed as reduction of liver parasite load at 50 mg/kg, po administered 8 hrs prior to parasite infection measured after 24 hrs. Type of series: functional, organism-based. Conditions: in the assay text read “measured after 47 hrs” for “measured after 24 hrs”. The method in brief: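 C57Bl/6J mice were inoculated intravenously with 5 × 10^3 luciferase-expressing P. berghei ANKA sporozoites from A. stephensi salivary glands. Drug was given at 50 mg/kg by oral gavage as a sunflower-oil suspension from a DMSO stock, 8 h before, at, and 24 h after infection; controls got vehicle. Livers were homogenized in guanidine thiocyanate denaturing solution 47 h post-infection to quantify parasite load.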

Series [6] deals with Plasmodium berghei. The experiment in a line: Ratio of primaquine IC50 to compound IC50 for liver-stage of Plasmodium berghei expressing firefly luciferase infected in human Huh-7 cells. Type of series: functional.

For the compound `CCOC(=O)c1c(C)nc(NCCCC(C)Nc2cc(OC)cc3cccnc23)nc1C` (stereo unspecified), the IC50 was 1860 nM in the series on Plasmodium berghei [1] and 3780 nM in the series with Plasmodium falciparum. Moreover, the Activity entry in series [2] is given as “Non-toxic”. In series [3], the “Ratio CC50/IC50” value was 32.6. Moreover, the CC50 in series [4] was determined as 61000 nM.

As for `C[C@H]1[C@H](OC(=O)CCC(=O)O)O[C@@H]2O[C@@]3(C)CC[C@H]4[C@H](C)CC[C@@H]1[C@@]24OO3` [ARTESUNATE], half-maximal inhibition in the series on Plasmodium falciparum (IC50) required 4.4 nM.

Consider `COc1cc(NC(C)CCCNc2nc(C)c(C(=O)OC(C)C)c(-c3ccccc3[N+](=O)[O-])n2)c2ncccc2c1` (stereo unspecified), for which the Activity result in series [2] is reported as “Non-toxic”. In the series on Plasmodium falciparum, this compound had an IC50 of 2790 nM.

`O=C1C(O)=C([C@H]2CC[C@H](c3ccc(Cl)cc3)CC2)C(=O)c2ccccc21` [ATOVAQUONE] had an IC50 with Plasmodium berghei [1] of 1.8 nM.

As for `COc1cc(NC(C)CCCNc2nc(C)c(C(=O)OC(C)C)c(-c3ccccc3)n2)c2ncccc2c1` (stereo unspecified), the Activity entry in series [2] is listed as “Non-toxic”. Further, in the series with Plasmodium falciparum, 4800 nM corresponded to half-maximal inhibition (IC50).

On to `COc1cc(NC(C)CCCNc2nc(C)c(C(=O)OC(C)C)c(-c3cccc([N+](=O)[O-])c3)n2)c2ncccc2c1` (stereo unspecified), for which the values for the IC50 in the series with Plasmodium berghei [1] and in the series on Plasmodium falciparum were 1500 nM and 2670 nM, respectively. In addition, in series [2], the Activity result was “Non-toxic”. Also, the outcome in the series on Plasmodium berghei [5] was inactive. Further, the “Ratio CC50/IC50” value in series [3] is given as over 66.6. The CC50 in series [4] was over 100000 nM.

For `COc1cc(NC(C)CCCNc2nc(C)c(C(=O)OC(C)C)c(-c3ccc([N+](=O)[O-])cc3)n2)c2ncccc2c1` (stereo unspecified), the Activity result in series [2] was “Non-toxic”. For the same compound, in the series on Plasmodium falciparum, the IC50 was 1930 nM.

Turning to `COc1cc(NC(C)CCCN)c2ncccc2c1` (stereo unspecified) [PRIMAQUINE], the IC50 in the series with Plasmodium berghei [1] was 8430 nM; in the series with Plasmodium falciparum it was 892 nM.

Consider `CCOC(=O)c1c(C)nc(NCCCC(C)Nc2cc(OC)cc3cccnc23)nc1-c1ccc(OC)cc1` (stereo unspecified), for which the IC50 in the series on Plasmodium berghei [1] worked out at 1570 nM; in the series with Plasmodium falciparum, 3280 nM. In addition, in series [2], the Activity entry is “Non-toxic”. The “Ratio CC50/IC50” value in series [3] was over 63.6. For the same compound, the CC50 in series [4] is over 100000 nM.

Consider `COC(=O)c1c(C)nc(NCCCC(C)Nc2cc(OC)cc3cccnc23)nc1C` (stereo unspecified), for which the Activity entry in series [2] was “Non-toxic”. In the series with Plasmodium falciparum, this compound returned an IC50 of 2000 nM.

For `CCOC(=O)c1c(C)nc(NCCCC(C)Nc2cc(OC)cc3cccnc23)nc1-c1ccccc1` (stereo unspecified), the figures for the IC50 in the series on Plasmodium berghei [1] and in the series on Plasmodium falciparum were 1260 nM and 4320 nM, respectively. In addition, the Activity entry in series [2] was “Non-toxic”. Further, the “Ratio IC50” value with Plasmodium berghei [6] worked out at 6.7. Moreover, the “Ratio CC50/IC50” value in series [3] is given as over 79.3. The CC50 in series [4] was over 100000 nM.

As to `CCOC(=O)c1c(C)nc(NCCCC(C)Nc2cc(OC)cc3cccnc23)nc1-c1ccc(F)cc1` (stereo unspecified), the Activity result in series [2] is given as “Non-toxic”. 3430 nM corresponded to half-maximal inhibition in the series with Plasmodium falciparum (IC50).
